Hits are enriched below; roughly 2.3% of the tested compounds scored in any of these assays.
TPT1 inh – blocks Candida albicans tRNA 2'-phosphotransferase. recombinant caTPT1, FP RNA substrate dephosphorylation. inhibition, % at 5 µM. 300,000 compounds, 0.81% hits. AID 1962;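 active means inhibition above the mean of all tested compounds plus 3 SD, set per screening campaign, cut at about 24% in these data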;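 further: plate controls were DMSO alone for no effect and ferristatin control at 100 nM for full effect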
HNF4A DNA FP – change in binding of human HNF4 alpha to DNA | AID 1224865 | HNF4a-FITC DNA binding, fluorescence polarization, 1 h | P41235 | 360,000 compounds, 0.3% hits | activity change, % at 10 µM; in the data active means activity change above about 30%, passing the limit was not always enough
Target sequence (P41235 whole entry, looked up): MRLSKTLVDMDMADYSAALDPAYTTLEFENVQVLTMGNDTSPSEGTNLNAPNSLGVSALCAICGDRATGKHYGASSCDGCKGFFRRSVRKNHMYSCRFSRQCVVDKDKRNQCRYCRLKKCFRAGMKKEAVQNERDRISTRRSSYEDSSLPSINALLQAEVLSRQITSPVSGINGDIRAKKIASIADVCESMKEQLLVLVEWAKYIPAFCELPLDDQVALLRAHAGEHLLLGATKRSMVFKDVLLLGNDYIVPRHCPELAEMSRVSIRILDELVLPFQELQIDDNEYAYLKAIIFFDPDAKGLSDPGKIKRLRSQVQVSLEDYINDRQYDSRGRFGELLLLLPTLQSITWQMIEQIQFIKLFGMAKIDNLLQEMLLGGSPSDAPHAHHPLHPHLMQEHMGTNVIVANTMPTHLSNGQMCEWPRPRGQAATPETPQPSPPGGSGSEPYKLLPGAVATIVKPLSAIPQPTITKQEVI
CRFR2-BP ag – agonists of human CRF-binding protein/CRF-R2 receptor complex. activation, % at 13.2 µM. 350,000 compounds, 0.46% hits. HEK293 CRF-R2/CRF-BP, calcium dye fluorescence (FLIPR); percent of saturating CRF peptide response;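 active means activation of at least 50%, plus an integration ratio under a set limit after plate pattern correction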;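 further: plate controls were neutral control wells without compound for no effect and CRF at EC100 for full effect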
CRFR2-BP antag – blocks CRF-induced signaling of the CRF-BP/CRF-R2 complex; HEK293 CRF-R2/CRF-BP, CRF-induced calcium fluorescence; inhibition, % at 11.8 µM; 350,000 compounds, 0.59% hits;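 active means inhibition of the ligand-induced calcium signal above about 50% at the single tested concentration, limit read from the data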
CSN inh – blocks human CSN-mediated cullin deneddylation; Purified CSN, SCF-Nedd8-OG deneddylation, fluorescence polarization; 360,000 compounds, 0.38% hits; inhibition, % at 12.5 µM; Q92905;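 active means pattern-corrected inhibition above about 35%, with an unprinted fluorescence ratio check between 0.5 and 1.5, limit read from the data, passing the limit was not always enough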;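 further: 0% = enzyme with substrate and 100% = substrate without enzyme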
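Material: purified human Csn5 enzyme expressed in HEK293T cells / Medium: Tris buffer pH 7.5, NaCl, DTT, Tween-20, trehalose, ovalbumin / Compound dosing: 12.5 µM single point / Schedule: 90 min incubation of compound, enzyme and substrate at room temperature / Signal: fluorescence polarization of the substrate / Control set: no-enzyme wells high, enzyme-with-substrate wells low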
Rpn11 inh – inhibitors of human proteasome Rpn11; human 26S proteasome, Ub4-pepOG fluorescence polarization; 20S core pre-blocked with epoxomicin; 360,000 compounds, 0.59% hits; calls only at 20 µM; AID 588493; O00487;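 active means inhibition at 20 µM, scaled to each plate's controls, above about 33%, limit read from the data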
* hit, by the source's call; i = inactive; . = not tested or not shown; + = active, no number.

SMILES | TPT1 inh | HNF4A DNA FP | CRFR2-BP ag | CRFR2-BP antag | CSN inh | Rpn11 inh
O=C(/C=C/c1ccccc1)N/C(=C\c1ccco1)C(=O)O | -9.5 | 1.2 | 2.1 | 1.4 | -20.8 | i
COc1cc(C(=O)Oc2ccccc2/C=N/NC(=O)c2ccc(Cl)cc2Cl)cc(OC)c1OC | -5.2 | -0.2 | 7.8 | 10.2 | 2.0 | i
COc1ccccc1C1C(C(=O)c2sc(C)nc2C)=C(O)C(=O)N1CCN1CCOCC1 (stereo not given) | -0.1 | 1.3 | -1.6 | 94.3* | 4.5 | i
Cc1ccc(N=C2NC(=O)/C(=C/c3cccn3C)S2)cc1C | 6.7 | 3.2 | -1.1 | 6.0 | 1.4 | i
Nc1c(C(=O)NCc2ccco2)c2nc3ccccc3nc2n1CCc1ccc(F)cc1 | 19.6 | 12.5 | 0.5 | -12.6 | 43.1* | +
CC(/C=C1\SC(=S)N(NC(=O)c2ccncc2)C1=O)=C\c1ccccc1 | 0.4 | 1.3 | 0.1 | -12.7 | 1.8 | i
CC(C)N1CC(COc2ccc(Br)cc2)OC1=O (stereo not given) | 1.6 | 1.6 | 0.0 | 6.8 | 2.9 | i
COc1ccc(C2C3=C(CC(C)(C)CC3=O)Nc3c2c(=O)n(C)c(=O)n3C)cc1OC (stereo not given) | 0.7 | -0.9 | 2.1 | 112.6* | 2.7 | i
O=C(Nc1ccccc1)Nc1ccc(O)c2ccccc12 | -2.2 | . | 0.1 | 70.1* | . | .
Cc1ccc(/C(O)=C/c2nc3ccccc3oc2=O)cc1 | 0.2 | 29.8 | 59.5* | -60.2 | -22.5 | .
O=C(CSc1ccc(-c2ccncc2)nn1)N1CCN(c2ccccc2)CC1 | -4.5 | 3.4 | 2.3 | 63.3* | -4.7 | i
CCCOc1ccccc1C1C(C(=O)OC)=CN(C(C)C)C=C1C(=O)OC | -1.1 | -4.5 | -4.0 | 2.2 | -3.9 | i
CCOC(=O)c1ccc(CNC(=O)Cn2nnc(-c3ccccc3F)n2)o1 | -1.3 | 4.8 | -0.8 | 9.0 | -3.6 | i
O=C(O)c1ccc(N2C(=O)/C(=C/c3ccc(-c4ccc([N+](=O)[O-])cc4)o3)C=C2c2ccccc2)cc1 | 17.1 | -34.5 | 0.1 | -3.2 | 93.8 | +
COc1ccc2nc(SCC(=O)Nc3ccccc3C#N)[nH]c2c1 | -6.2 | 0.0 | -1.1 | 9.7 | -1.4 | i
CC1(c2nnnn2-c2ccc3c(c2)OCCO3)CCC(=O)N1CCCN1CCOCC1 (stereo not given) | . | 1.9 | . | . | 1.6 | .
CCOC(=O)c1c(NC(=O)CSc2cccc[n+]2[O-])sc(C(=O)Nc2ccccc2)c1C | 17.3 | 5.6 | 1.1 | -7.6 | 104.8* | i
O=C1CC(c2ccc(Cl)cc2)SC(N(c2ccccc2)c2ccccc2)=N1 (stereo not given) | -2.0 | 0.2 | -0.2 | 113.9* | -15.1 | i
COc1ccc(CC(=O)NC(=S)Nc2cccc(CO)c2)cc1 | -1.0 | -3.3 | 28.8 | -25.0 | 3.0 | i
N#Cc1ccc(COc2ccc(CCO)cc2-n2nc3ccccc3n2)cc1 | 4.6 | -0.8 | 0.1 | 3.2 | 100.3* | i
CC(NS(=O)(=O)c1ccc2[nH]c(=O)c(=O)[nH]c2c1)C(=O)O (stereo not given) | 2.3 | 4.9 | -0.4 | 13.2 | 4.3 | i
Cc1ccc(SCc2cc(=O)[nH]c(SCC(=O)Nc3cc(Cl)ccc3Cl)n2)cc1 | -6.1 | -2.6 | 0.5 | 68.0* | 3.9 | i
CCn1nc(NC(=O)COC)c2cc3cc(C)ccc3nc21 | -0.1 | 3.0 | -0.1 | 2.4 | -0.5 | i
C=CCN1C(=O)C2(NC(=O)c3ccccc3N2)c2ccccc21 (stereo not given) | -6.7 | 81.3* | -1.1 | 25.8 | 3.6 | i
CC(=O)Nc1ccc(C(=O)CN2CCN(c3ccccc3)CC2)cc1 | 4.0 | 19.2 | 0.3 | -0.5 | 99.6* | i
SMILES | TPT1 inh | HNF4A DNA FP | CRFR2-BP ag | CRFR2-BP antag | CSN inh | Rpn11 inh
COC(=O)c1ccc(CSc2nc3ccccc3c(=O)n2-c2ccccc2)o1 | -0.2 | 4.8 | 0.2 | 52.6* | -1.1 | i
Cc1ccc(N/C(N)=N/c2nc(C)cc(C)n2)cc1 | -1.1 | -1.6 | 55.3* | -48.5 | -1.6 | i
CC1CCN(C(=O)CSc2nc3[nH]ncc3c(=O)[nH]2)CC1 | -1.2 | 0.5 | 0.5 | 9.7 | -3.2 | i
CC(C)CC(N)c1csc(NC(=O)Nc2ccccc2-c2ccccc2)n1 (stereo not given) | . | 3.1 | . | . | 4.5 | i
Cc1cccc(-c2nc(CS(=O)CC(=O)N3CC(C)CC(C)C3)c(C)o2)c1 (stereo not given) | 0.9 | 1.8 | -0.6 | 54.9* | 0.0 | i
CNc1nc2[nH]c(=O)c3c(c2s1)OC(N)=C(C#N)C3c1cccc(F)c1 (stereo not given) | -0.4 | 2.8 | 103.2* | -157.2 | 7.0 | i
Cn1c(=O)c(C#N)c(-c2ccc(F)cc2)c2cc(C(=O)c3cc(Cl)cc(Cl)c3O)cnc21 | -1.2 | 10.2 | 31.4 | 52.6* | -1.9 | i
COc1ccc(NC(=O)CSc2nc3sc4c(c3c(=O)n2-c2ccc(OC)cc2)CCN(C)C4)cc1 | 2.3 | 5.9 | 0.0 | 10.0 | 97.9* | i
COc1ccccc1C(=O)NC(CCSC)C(=O)NC1CCCCCC1 (stereo not given) | 2.6 | -2.2 | -0.9 | 101.3* | -3.3 | i
Cc1nn(CC(=O)N(C)C2(C#N)CCCCC2)c(C)c1[N+](=O)[O-] | . | -1.5 | 110.7* | -74.9 | -0.8 | i
C/C(=N/NC(=O)CN1CCN(Cc2ccccc2Cl)CC1)c1ccncc1 | 0.6 | -2.6 | -0.7 | 1.0 | -0.8 | i
O=[N+]([O-])c1ccc(N/N=C/c2ccc(OCc3cccc4ccccc34)cc2)nc1 | 13.6 | 35.3* | 2.5 | -18.9 | 70.5* | .
CC(NC(=O)c1ccc2c(=O)n3c(nc2c1)CCC3)c1ccc(S(N)(=O)=O)cc1 (stereo not given) | 0.6 | -3.3 | -0.2 | -2.1 | -1.8 | i
CCCSc1n[nH]c(NC(C)=O)n1 | 4.2 | 2.4 | -0.5 | 56.1* | 3.4 | i
CCC(C)c1ccc(S(=O)(=O)N2CCN(CC(O)COCC3CCCO3)CC2)cc1 (stereo not given) | . | -1.5 | 0.8 | 64.3* | 0.8 | i
COc1cc(OC)c2c(-c3ccccc3)cc(=O)oc2c1C(CCN1CCCCC1)c1ccc(N(C)C)cc1 (stereo not given) | 0.7 | -2.6 | 7.9 | -22.2 | 7.9 | i
CCCOc1ccc(C2/C(=C(/O)c3ccc(F)cc3)C(=O)C(=O)N2CCCN(C)C)cc1 (stereo not given) | -0.2 | 4.4 | 0.5 | 18.6 | 38.8* | i
COc1ccc(N2CCN(CCCNC(=O)CN3CCN(Cc4ccccc4C)C3=O)CC2)cc1 | -4.3 | -2.0 | 5.7 | 56.2* | 5.3 | i
O=C(NCCN1CCOCC1)/C(=C/c1ccc(Cl)cc1)NC(=O)c1ccccc1 | -1.2 | 4.0 | 0.4 | 2.5 | 1.1 | i
CCOc1ccc(N=C2C(=O)Nc3ccc(C)c(Br)c32)cc1 | -1.3 | 2.5 | -1.4 | 6.1 | 2.8 | i
CN(C)CCCN1C(=O)c2cccc3c([N+](=O)[O-])ccc(c23)C1=O | -25.5 | -37.4 | 56.0* | 80.9* | -33.4 | i
CCOC(=O)C1=C(O)/C(=C\c2ccc(CNS(=O)(=O)c3ccc(Br)cc3)o2)N=C1C | 11.3 | 15.7 | 18.4 | -7.7 | 52.0* | i

Screening results from PubChem.
